# Calls of active or inactive are those of the source. No cut-off for these calls is given here.
# Experiments:
# [1] = Selectivity index, ratio of CC50 for human HeLa cells to IC50 for Plasmodium falciparum Dd2 […] cells; format: functional
# How it was run: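 Selectivity index computed as HeLa CC₅₀ (72 h methylene blue assay) divided by P. falciparum Dd2 IC₅₀ (72 h [³H]-hypoxanthine assay).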
# [2] = test system: Trypanosoma brucei brucei; assay: Antitrypanosomal activity against Trypanosoma brucei brucei TC221 after 72 hrs by alamar blue assay; format: functional, organism-based; details: TC221, 72 h
# How it was run: (§1)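 T. b. brucei TC 221 trypomastigotes grown in Baltz medium; 10⁴ parasites/mL exposed to graded compound concentrations (DMSO or 0.1 M NaOH solutions) at 37 °C, 5% CO₂. Alamar Blue absorbance at 550 nm (reference 630 nm) read at 48 h and 72 h. Parasite-only and compound-only controls; ED₅₀ by linear interpolation of three measurements.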
# [3] = test system: Trypanosoma brucei brucei; assay: Antitrypanosomal activity against Trypanosoma brucei brucei TC221 after 48 hrs by alamar blue assay; format: functional, organism-based; details: TC221, 48 h; how it was run: as §1
# [4] = target: ATP-dependent translocase ABCB1 (Homo sapiens, UniProt P08183); assay: Inhibition of ABCB1 overexpressed in human CCRF-CEM/VCR1000 cell assessed as inhibition of daunomycin efflux after 30 mins by FACS analysis
# [5] = target: T1, Multidrug resistance protein Pgh1 (Plasmodium falciparum) (UniProt Q9NG76); assay: Inhibition of Plasmodium PGH1-mediated fluorochrome accumulation into parasite digestive vacuole at […] concentration
# T1 sequence (whole entry): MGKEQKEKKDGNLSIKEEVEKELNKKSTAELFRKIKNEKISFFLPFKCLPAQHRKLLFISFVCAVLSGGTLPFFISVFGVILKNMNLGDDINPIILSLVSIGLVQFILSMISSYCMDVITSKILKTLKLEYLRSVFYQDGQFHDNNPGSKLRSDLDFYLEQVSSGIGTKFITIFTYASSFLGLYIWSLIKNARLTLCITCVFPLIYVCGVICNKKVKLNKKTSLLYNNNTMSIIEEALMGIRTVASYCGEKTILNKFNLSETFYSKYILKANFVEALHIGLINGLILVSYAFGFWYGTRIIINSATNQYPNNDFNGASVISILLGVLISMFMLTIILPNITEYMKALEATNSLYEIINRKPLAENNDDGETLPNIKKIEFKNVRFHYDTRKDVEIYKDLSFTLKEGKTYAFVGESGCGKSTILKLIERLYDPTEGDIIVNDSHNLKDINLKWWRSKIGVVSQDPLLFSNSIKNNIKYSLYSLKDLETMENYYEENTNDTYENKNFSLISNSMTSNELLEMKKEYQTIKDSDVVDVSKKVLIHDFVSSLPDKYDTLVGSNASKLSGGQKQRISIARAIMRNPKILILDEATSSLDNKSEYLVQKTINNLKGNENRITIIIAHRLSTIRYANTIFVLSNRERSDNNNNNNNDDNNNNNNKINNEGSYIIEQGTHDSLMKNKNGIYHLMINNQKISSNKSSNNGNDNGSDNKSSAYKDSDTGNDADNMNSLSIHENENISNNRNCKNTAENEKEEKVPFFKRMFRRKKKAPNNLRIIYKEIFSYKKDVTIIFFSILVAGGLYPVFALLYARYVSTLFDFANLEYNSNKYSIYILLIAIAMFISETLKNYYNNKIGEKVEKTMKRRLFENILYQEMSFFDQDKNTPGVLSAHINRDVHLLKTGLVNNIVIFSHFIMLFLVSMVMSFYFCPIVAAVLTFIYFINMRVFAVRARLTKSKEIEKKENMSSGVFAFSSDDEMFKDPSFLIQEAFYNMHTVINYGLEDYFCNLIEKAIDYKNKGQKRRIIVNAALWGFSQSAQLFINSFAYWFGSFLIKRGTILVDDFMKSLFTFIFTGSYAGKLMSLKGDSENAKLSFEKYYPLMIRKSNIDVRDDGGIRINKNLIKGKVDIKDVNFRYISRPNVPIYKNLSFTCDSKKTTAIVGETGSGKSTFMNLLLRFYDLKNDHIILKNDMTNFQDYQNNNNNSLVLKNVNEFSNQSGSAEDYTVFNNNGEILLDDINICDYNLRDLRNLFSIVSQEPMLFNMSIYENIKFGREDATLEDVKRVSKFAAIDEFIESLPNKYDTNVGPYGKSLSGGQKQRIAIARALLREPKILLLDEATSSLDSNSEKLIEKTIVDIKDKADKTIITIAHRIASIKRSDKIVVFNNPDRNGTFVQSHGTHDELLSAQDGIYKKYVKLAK
# [6] = Cytotoxicity against human HeLa cells after 72 hrs by methylene blue staining; format: cell-based
# How it was run: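 HeLa cells in RPMI 1640 with 10% heat-inactivated FBS and gentamicin; ~10,000 cells/well preincubated 48 h, then exposed to compound (DMSO stock 10 mg/mL diluted 1:200) for 72 h at 37 °C, 5% CO₂. Glutaraldehyde fixation, 0.05% methylene blue staining, elution with 0.33 M HCl, OD 660 nm.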
# Plasmodium falciparum = assay: Antimalarial activity against Plasmodium falciparum Dd2 […] cells after 72 hrs by [3H]hypoxanthine incorporation assay; format: functional, organism-based
# How it was run: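 Synchronized (sorbitol) blood-stage P. falciparum Dd2 cultures exposed to a range of compound concentrations for 72 h; growth read by [³H]-hypoxanthine incorporation, percent inhibition used to derive IC₅₀. At least three independent repeats, mean ± SEM.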
IC50 [2] [µM],IC50 [3] [µM],EC50 [4] [µM],inhibition [5],IC50 (Plasmodium falciparum) [µM],SMILES,Ratio CC50/IC50 [1],CC50 at 72 h [6] [µM]
7.02,5.06,5.12,inactive,2.26,CN1CCN(C(C(=O)Nc2ccc(NC(=O)c3cccnc3)cc2C(=O)c2ccccc2)c2ccccc2)CC1 (centres undefined),16,37
3.28,3.28,0.24,inactive,1.61,CN1CCN(C(C(=O)Nc2ccc(NC(=O)c3ccccc3)cc2C(=O)c2ccccc2)c2ccccc2)CC1 (racemic),10,16
2.64,1.98,0.04,inactive,0.24,CN1CCN(C(C(=O)Nc2ccc(NC(=O)c3ccc4ccccc4c3)cc2C(=O)c2ccccc2)c2ccccc2)CC1 (racemic),17,4
2.01,0.81,0.48,inactive,2.01,CN1CCN(CC(=O)Nc2ccc(NC(=O)c3ccc4ccccc4c3)cc2C(=O)c2ccccc2)CC1,5,9
2.68,1.93,0.23,inactive,0.93,CN1CCN(C(C(=O)Nc2ccc(NC(=O)c3cccc4ccccc34)cc2C(=O)c2ccccc2)c2ccccc2)CC1 (racemic),4,4
2.92,5.38,0.89,inactive,0.91,CN1CCN(C(C(=O)Nc2ccc(NS(=O)(=O)c3ccccc3)cc2C(=O)c2ccccc2)c2ccccc2)CC1 (racemic),29,26
83.2,49.4,–,inactive,> 16,CN1CCN(CC(=O)Nc2ccc(NC(=O)c3ccccc3)cc2C(=O)c2ccccc2)CC1,>7,> 109
3.02,3.27,0.06,inactive,1.8,CN1CCN(C(C(=O)Nc2ccc(NC(=O)CCc3ccccc3)cc2C(=O)c2ccccc2)c2ccccc2)CC1 (racemic),4,8
3.25,3.64,0.36,inactive,2,CN1CCN(C(C(=O)Nc2ccc(NC(=O)Cc3ccccc3)cc2C(=O)c2ccccc2)c2ccccc2)CC1 (racemic),8,16
22.9,23.1,–,inactive,9.45,CC(=O)Nc1ccc(NC(=O)CN2CCN(C)CC2)c(C(=O)c2ccccc2)c1,6,53
24.6,16.7,3.3,inactive,7.19,CCC(=O)Nc1ccc(NC(=O)C(c2ccccc2)N2CCN(C)CC2)c(C(=O)c2ccccc2)c1 (racemic),12,84
21.9,13.9,2.23,inactive,6.72,CN1CCN(CC(=O)Nc2ccc(NC(=O)CCc3ccccc3)cc2C(=O)c2ccccc2)CC1,12,80
4.67,11.4,0.39,inactive,3.04,CN1CCN(C(C(=O)Nc2ccc(NC(=O)C(C)(C)C)cc2C(=O)c2ccccc2)c2ccccc2)CC1 (racemic),15,45
–,–,4.97,inactive,> 16,CC1CCN(C(=O)Nc2ccc(NC(=O)C(c3ccccc3)N3CCN(C)CC3)c(C(=O)c3ccccc3)c2)CC1 (centres undefined),–,–
71.5,53.4,–,inactive,> 16,CCC(=O)Nc1ccc(NC(=O)CN2CCN(C)CC2)c(C(=O)c2ccccc2)c1,>8,> 122
–,–,0.46,inactive,0.11,CC(C)N(C(=O)Nc1ccc(NC(=O)C(c2ccccc2)N2CCN(C)CC2)c(C(=O)c2ccccc2)c1)C(C)C (centres undefined),36,4
6.59,9.05,6.29,inactive,9.72,CC(=O)Nc1ccc(NC(=O)C(c2ccccc2)N2CCN(C)CC2)c(C(=O)c2ccccc2)c1 (racemic),11,105
5.84,5.58,15.5,inactive,10.6,CN1CCN(C(C(=O)Nc2ccc(NS(C)(=O)=O)cc2C(=O)c2ccccc2)c2ccccc2)CC1 (racemic),9,99
3.12,3.01,0.04,inactive,1.24,CN1CCN(C(C(=O)Nc2ccc(N(S(=O)(=O)c3ccccc3)S(=O)(=O)c3ccccc3)cc2C(=O)c2ccccc2)c2ccccc2)CC1 (racemic),10,12

# Reference: ChEMBL document CHEMBL1152663, “Antimalarial and antitrypanosomal activity of a series of amide and sulfonamide derivatives of a 2,5-diaminobenzophenone” (Bioorg Med Chem, 2009)
